Assay results taken from ChEMBL document CHEMBL1139212, “Indole alkaloids from three species of the Ervatamia genus: E. officinalis, E. divaricata, and E. divaricata Gouyahua” (J Nat Prod, 2007).
pIC50: −log10 of the molar value.

Assays:
P388 = experiment: Cytotoxicity against murine P388 cells by MTT method; assay type: functional, cell-based; details: Mus musculus
Outline: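 In vitro growth inhibition of P-388 murine leukemia cells, read by MTT reduction; pseudolaric acid B served as positive control.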

A549 = experiment: Cytotoxicity against human A549 cells by SRB method; assay type: functional, cell-based
Outline: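 In vitro growth inhibition of A-549 human lung carcinoma cells, read by sulforhodamine B staining; pseudolaric acid B served as positive control.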

Structure (SMILES)	pIC50 (P388)	pIC50 (A549)
CC[C@H]1C[C@@H]2C[C@H]3c4[nH]c5cc([C@@H]6C[C@H]7C(C(=O)OC)[C@@H](Cc8c6[nH]c6ccccc86)N(C)C[C@H]7CC)c(OC)cc5c4CCN(C2)[C@@H]13 (stereo partly specified)	6.08	5.96
C/C=C1/CN(C)[C@@H]2Cc3c([nH]c4ccccc34)[C@H](c3cc4[nH]c5c(c4cc3OC)CCN3C[C@@H]4C[C@H](CC)[C@H]3[C@H]5C4)C[C@H]1C2C(=O)OC (stereo partly specified)	6.96	6.28
CC[C@H]1C[C@@H]2C[C@H]3c4[nH]c5cc([C@@H]6C[C@H]7C(C(=O)OC)[C@@H](Cc8c6[nH]c6ccccc86)N(C)C[C@H]7CC)ccc5c4CCN(C2)[C@@H]13 (stereo partly specified)	6.37	6.59
CC[C@@]12C=CCN3CC[C@]4(C(=C(C(=O)OC)C1)Nc1cc5c(cc14)[C@H]1[C@@H](O5)[C@H](O)[C@]4(CC)CC(C(=O)OC)=C5Nc6c(cc(O)c(OC)c6OC)[C@@]56CCN1[C@H]46)[C@H]32 [CONOPHYLLIDINE]	7.60	7.36
CC[C@H]1C[C@H]2CN3CCc4c([nH]c5cc([C@@H]6C[C@H]7C(C(=O)OC)[C@@H](Cc8c6[nH]c6ccccc86)N(C)C[C@H]7CC)c(OC)cc45)[C@](C(=O)OC)(C2)[C@H]13 (stereo partly specified) [ERVADIVARICATINE B]	6.44	6.37
COC(=O)C1=CC[C@@]23CC[C@@H]([C@@](C)(/C=C/C=C(\C)C(=O)O)OC2=O)[C@@]3(OC(C)=O)CC1 [PSEUDOLARIC ACID B]	5.43	–
